Data from the EternaBench riboswitch data.

Tested on: MS2 coat protein
Test: apparent Kd, MS2 coat protein; higher = weaker binding; RNA-MaP array; theophylline 2 mM where present
In short: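 Green signal from SNAP-549-labelled MS2 coat protein was normalised to red-channel RNA signal and to the median Fmax of control clusters. The protein was titrated from 0.7 or 1.5 nM, doubling to 3 µM, without and then with constant ligand, over designs transcribed by stalled E. coli RNA polymerase on Illumina sequencing-chip clusters, in 100 mM Tris-HCl pH 7.5, 80 mM KCl, 4 mM MgCl2, BSA, DTT, yeast tRNA and Tween-20. The apparent Kd is the median of filtered per-cluster binding-curve fits.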

[1] = designed as: OFF switch for theophylline, no ligand
[2] = ligand present: theophylline, designed as: OFF switch for theophylline
[3] = designed as: ON switch for theophylline, no ligand
[4] = ligand present: theophylline, designed as: ON switch for theophylline

Row | Sequence | apparent Kd [1] [nM] | apparent Kd [2] [nM] | apparent Kd [3] [nM] | apparent Kd [4] [nM]
1 | AAACAUUGCUCAGAUACCAGACAUGAGGAUCACCCAUGUACCAAGGUACCCGAAAGGAAUGUCCCUUGGCAGCUGAGCAAUGAAA | 10.1 | 27.4 | – | –
2 | AAAUAAAUAACUGAUACCAGUGGACUGACAUGAGGAUCACCCAUGUUGGGUUUUGUUGUCCACCCUUGGCAGCGGGCAUAUAAAA | 24.8 | 66.9 | – | –
3 | AACAUGAGGACGGAUACCAGUCACAUGAGGAUCACCCAUGUACAUGAGGAUCACCCAUGUGGCCCUUGGCAGCCGCAUGUGAUCA | 327 | 473 | – | –
4 | AACCGAGGCUAUCCUCUAAGAAAAUGUGAUACCAGAAUAAUUUUAUUCCCUUGGCAGCAUGACAUGAGGAUCACCCAUGUGUCUU | – | – | 187 | 151
5 | AACCGAGGCUAUCCUCUCCGACUAUGUGAUACCAGAAUAAUUUUAUUCCCUUGGCAGCAUGACAUGAGGAUCACCCAUGUCUCUU | – | – | 15.8 | 20.7
6 | AAGCUGGGUGUAAAAUAAAUAAUCACUGAUACCAGACUAUGAGAUGUCCCUUGGCAGCAGAAACAUGAGGAUCACCCAUGUAAUA | 20.7 | 21.5 | – | –
7 | AAUAACAUGAGGAUCACCCAUGUAAAAGAUACCAGAGUGAUGAUCCUCCCUUGGCAGCUUAAACGCUAUUGAUUACAAUAGCGAA | – | – | 41.5 | 144
8 | AAUAACAUGAGGAUCACCCAUGUAAAAGAUACCAGAGUGAUGAUCCUCCCUUGGCAGCUUAACGCUGAUUGGAAACAAUCAGCGA | – | – | 147 | 225
9 | ACACCGAAAGGUGCAUUUUCCUUUUCAGAUACCAGACUUUACGUUGUCCCUUGGCAGCUGUAUCACAUGAGGAUCACCCAUGUUG | – | – | 16.4 | 17.6
10 | ACAUGAGGAUCACCCAUGUAAUGGCACGAUACCAGCUGAUCCCGUGGCCCUUGGCAGCGUCCGGUGUGGUCCGCCGGGUUGGAGC | – | – | 21 | 39.3
11 | ACAUGAGGAUCACCCAUGUGGCGUCUUGAUACCAGACGAGAAGUAGUCCCUUGGCAGCAAAUACAUGAGGAUCACCCAUGUAGGA | 23.9 | 37.1 | – | –
12 | ACAUGAGGAUCACCCAUGUUCCUCGCCGAUACCAGUGAAGAAGAACGCCCUUGGCAGCGGAAAGAGUAUUUUGGAGAUGAGGUAC | 80.1 | 129 | – | –
13 | ACCGCAGGUCCUGAUACCAGAGACAUGAGGAUCACCCAUGUCCGAUCGUCCUGCCUCAGGCUCCCUUGGCAGCAGGGCUUGUCCU | 14.3 | 27.1 | – | –
14 | ACGACGCAUAGUGAUACCAGUAGAACAUGAGGAUCACCCAUGUCUGUUAUGUACAAAUACUGCCCUUGGCAGCACUAUGCGUCAG | – | – | 9.79 | 10.7
15 | ACGAUACGACAUGAGGAUCACCCAUGUGAUACCAGCGUGGAAACACGCCCUUGGCAGCACAAAUACUCCAAUAACGUAUCGAAAA | 260 | 240 | – | –
16 | ACGUCACGUUUACUCGUGGUUUCGUUCGAUACCAGUAGCGAGAGUUACCCUUGGCAGCGACAUGAGGAUCACCCAUGUACGAAGA | 13.1 | 27.2 | – | –
17 | ACGUCCGGGUUAAUCGUGGGCAUGGUCGAUACCAGUAUUUUAAUCUACCCUUGGCAGCGACAUGAGGAUCACCCAUGUGCGAUGA | 17 | 35.5 | – | –
18 | ACGUCCGGUUUACUCGUGGGCAUGGUCGAUACCAGUAUUUUAAUCUACCCUUGGCAGCGACAUGAGGAUCACCCAUGUGCGAAGA | 23.5 | 32.4 | – | –
19 | ACUAACUAUAGUGAUACCAGACGUACAUGAGGAUCACCCAUGUUACAUUCUUGGUUAAAAGUCCCUUGGCAGCACGAUAAGUUCG | 9.74 | 9.5 | – | –
20 | ACUAGUUGUGCAGAUACCAGACAUGAGGAUCACCCAUGUUUGGGAUCUAAUGAUCAUCCUGUCCCUUGGCAGCUGUACAUCUAGA | 103 | 26.3 | – | –
21 | AGACAUGUAAGAUAAAUGACUUAUACAGAUACCAGACUGUCUAAUGUCCCUUGGCAGCUGCAUAACAUGAGGAUCACCCAUGUAA | 28 | 26.1 | – | –
22 | AGAUCUUUCGAAAGAAGGAUAAUGGCUGAUACCAGAGACGAAAGUCUCCCUUGGCAGCAGUGCCAACAUGAGGAUCACCCAUGUA | – | – | 170 | 39.7
23 | AGCCCUGUGCUAGAUACCAGCUACAUGAGGAUCACCCAUGUGCGUCAGGACUGACUGUGUAGCCCUUGGCAGCUACUCGCAUGUA | 16.2 | 30.9 | – | –
24 | AGCCGAAACCUUGAUACCAGAUCAUGCUGCACAUGAGGAUCACCCAUGUCGUUAAACAUGGUCCCUUGGCAGCAAGUUAGGAUCU | – | – | 76.4 | 23.9
25 | AGCGACAUGCGUGAUACCAGCUACAUGAGGAUCACCCAUGUACGUCAGAAAUGACUGUGUAGCCCUUGGCAGCAUAAUGCAUGUC | 40.9 | 70.5 | – | –
